The source made the active and inactive calls. No cut-off for these calls is given here.
What was measured:
[1] = target: T1, C-C chemokine receptor type 2 (Homo sapiens, UniProt P41597); assay: Displacement of 0.1 nM [125I]CCL2 from human CCR2 expressing human U2OS cell membrane by scintillation spectrometry
Target sequence in this assay (P41597 whole entry, looked up): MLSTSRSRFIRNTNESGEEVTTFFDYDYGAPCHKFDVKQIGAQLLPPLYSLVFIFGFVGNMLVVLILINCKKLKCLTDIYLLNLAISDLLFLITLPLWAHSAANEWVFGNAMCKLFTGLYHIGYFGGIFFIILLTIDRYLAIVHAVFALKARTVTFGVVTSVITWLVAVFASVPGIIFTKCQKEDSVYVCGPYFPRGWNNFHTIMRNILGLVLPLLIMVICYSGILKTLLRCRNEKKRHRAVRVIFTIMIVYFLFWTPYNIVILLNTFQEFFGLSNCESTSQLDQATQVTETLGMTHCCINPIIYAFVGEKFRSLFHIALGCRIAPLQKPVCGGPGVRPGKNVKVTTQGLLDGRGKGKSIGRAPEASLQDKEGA

[2] = target: T1, C-C chemokine receptor type 2; assay: Displacement of 0.1 nM [125I]CCL2 from human CCR2 expressing human U2OS cell membrane by scintillation spectrometry; format: cell membranes
Method in brief: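 U2OS–CCR2 membranes (15 μg) incubated 150 min at 37 °C with 0.1 nM 125I-CCL2 with or without competitor. Ki derived from IC50 by Cheng–Prusoff. Mean ± S.E.M. of at least 3 experiments in duplicate.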
Target sequence in this assay (P41597 whole entry): as the sequence (P41597 whole entry, looked up) above

[3] = target: T1, C-C chemokine receptor type 2; assay: Displacement of [3H]INCB3344 from human CCR2 receptor expressed in human U2OS cell membrane assessed as kinetic rate index at Ki by dual-point competition association assay relative to control; format: cell membranes
Method in brief: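 U2OS–CCR2 membranes (10 μg) incubated with 1.8 nM [3H]INCB3344 at 25 °C for 50 min (t1) or 240 min (t2). Unlabeled ligand was present at 1-fold its Ki from 125I-CCL2 displacement. KRI = specific binding at t1 divided by specific binding at t2.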
Target sequence in this assay (P41597 whole entry, looked up): as above

[4] = target: T1, C-C chemokine receptor type 2; assay: Antagonist activity at human CCR2 expressing human U2OS cells assessed as inhibition of CCL2-induced G protein activation at 10 uM by [35S]GTPgammaS binding/scintillation spectrometry assay; format: functional, cell-based
Method in brief: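 Membranes (10 μg) in 50 mM Tris-HCl pH 7.4, 5 mM MgCl2, 100 mM NaCl, 1 mM EDTA, 0.05% BSA, 10 μM GDP, 10 μg saponin; 30 min preincubation with 10 μM antagonist at 25 °C, then 10 nM CCL2 for 30 min, then 0.3 nM [35S]GTPγS for 90 min. Stopped with ice-cold buffer, GF/B filtration, scintillation counting.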
Target sequence in this assay (P41597 whole entry, looked up): as above

[5] = Residence time of the compound

## CC(C)[C@]1(C(=O)N2CCc3ccc(C(F)(F)F)cc3C2)CC[C@@H](NC2CCc3cc(-c4ccccc4)ccc32)C1 (stereo partly drawn)
[1]
  inhibition: 28%

## CC(C)[C@]1(C(=O)N2CCc3ccc(C(F)(F)F)cc3C2)CC[C@@H](N[C@H]2C[C@@H](C)c3cc(Br)ccc32)C1
[2]
  Ki: 1.7 nM
[3]
  Ratio: 1.4
[4]
  inhibition: Active
[5]
  Residence time: 588 min

## CC(C)[C@]1(C(=O)N2CCc3ccc(C(F)(F)F)cc3C2)CC[C@@H](NC2CCc3cc(I)ccc32)C1 (stereo partly drawn)
[2]
  Ki: 4.4 nM
[3]
  Ratio: 1.3
[5]
  Residence time: 103 min

## CO[C@@H]1COCC[C@@H]1N[C@@H]1CC[C@@](C(=O)N2CCc3ncc(C(F)(F)F)cc3C2)(C(C)C)C1 [MK-0812]
[2]
  Kd: 0.48 nM
  Ki: 0.55 nM
[5]
  Residence time: 92 min

## CC(C)[C@]1(C(=O)N2CCc3ccc(C(F)(F)F)cc3C2)CC[C@@H](N[C@H]2C[C@H](C)c3cc(Br)ccc32)C1
[2]
  Ki: 4.6 nM
[3]
  Ratio: 1.2
[4]
  inhibition: Active
[5]
  Residence time: 208 min

## CC(C)[C@]1(C(=O)N2CCc3ccc(C(F)(F)F)cc3C2)CC[C@@H](NC2CCc3ccccc32)C1 (stereo partly drawn)
[2]
  Ki: 2.2 nM
[3]
  Ratio: 1
[5]
  Residence time: 21 min

## CC(C)[C@]1(C(=O)N2CCc3ccc(C(F)(F)F)cc3C2)CC[C@@H](NC2CCc3ccc(Cl)cc32)C1 (stereo partly drawn)
[2]
  Ki: 7.9 nM
[3]
  Ratio: 0.6

## COc1cc(-c2ccc3c(c2)CCC3N[C@@H]2CC[C@@](C(=O)N3CCc4ccc(C(F)(F)F)cc4C3)(C(C)C)C2)c(F)cn1 (stereo partly drawn)
[2]
  Ki: 12 nM
[3]
  Ratio: 0.8

## CC1CC(N[C@@H]2CC[C@@](C(=O)N3CCc4ccc(C(F)(F)F)cc4C3)(C(C)C)C2)c2ccc(Br)cc21 (stereo partly drawn)
[2]
  Ki: 2 nM
[3]
  Ratio: 1.3
[5]
  Residence time: 345 min

## COc1cccc(-c2ccc3c(c2)CCC3N[C@@H]2CC[C@@](C(=O)N3CCc4ccc(C(F)(F)F)cc4C3)(C(C)C)C2)c1 (stereo partly drawn)
[2]
  Ki: 39 nM
[3]
  Ratio: 0.8

## COc1ccccc1-c1ccc2c(c1)CCC2N[C@@H]1CC[C@@](C(=O)N2CCc3ccc(C(F)(F)F)cc3C2)(C(C)C)C1 (stereo partly drawn)
[1]
  inhibition: 2%

## Cc1cccc(-c2ccc3c(c2)CCC3N[C@@H]2CC[C@@](C(=O)N3CCc4ccc(C(F)(F)F)cc4C3)(C(C)C)C2)c1 (stereo partly drawn)
[1]
  inhibition: 24%

## CC(C)[C@]1(C(=O)N2CCc3ccc(C(F)(F)F)cc3C2)CC[C@@H](NC2CCc3c(C#N)cccc32)C1 (stereo partly drawn)
[2]
  Ki: 15 nM
[3]
  Ratio: 0.6

## COc1cc2c(cc1Br)CCC2N[C@@H]1CC[C@@](C(=O)N2CCc3ccc(C(F)(F)F)cc3C2)(C(C)C)C1 (stereo partly drawn)
[2]
  Ki: 4.5 nM
[3]
  Ratio: 1.3
[5]
  Residence time: 323 min

## CC(C)[C@]1(C(=O)N2CCc3ccc(C(F)(F)F)cc3C2)CC[C@@H](NC2CCc3cc(-c4ccc(C#N)cc4)ccc32)C1 (stereo partly drawn)
[2]
  Ki: 11 nM
[3]
  Ratio: 0.9

## CC(C)[C@]1(C(=O)NCc2cc(C(F)(F)F)cc(C(F)(F)F)c2)CC[C@@H](NC2CCc3ccccc32)C1 (stereo partly drawn)
[3]
  Ratio: 0.8
[5]
  Residence time: 9.1 min

## CC(C)[C@]1(C(=O)N2CCc3ccc(C(F)(F)F)cc3C2)CC[C@@H](NC2CCc3cc(-c4cccc(C#N)c4)ccc32)C1 (stereo partly drawn)
[2]
  Ki: 55 nM
[3]
  Ratio: 0.7

## CC(C)[C@]1(C(=O)N2CCc3ccc(C(F)(F)F)cc3C2)CC[C@@H](N[C@H]2CCc3cc(Br)ccc32)C1
[2]
  Ki: 24 nM
[3]
  Ratio: 0.8
[4]
  inhibition: Active
[5]
  Residence time: 15 min

## COc1cc2c(cc1OC)C(N[C@@H]1CC[C@@](C(=O)N3CCc4ccc(C(F)(F)F)cc4C3)(C(C)C)C1)CC2 (stereo partly drawn)
[2]
  Ki: 1.2 nM
[3]
  Ratio: 1
[5]
  Residence time: 63 min

## CC(C)[C@]1(C(=O)N2CCc3ccc(C(F)(F)F)cc3C2)CC[C@@H](NC2CCc3c(O)cccc32)C1 (stereo partly drawn)
[2]
  Ki: 21 nM
[3]
  Ratio: 0.7

## CC(C)[C@]1(C(=O)N2CCc3ccc(C(F)(F)F)cc3C2)CC[C@@H](NC2CCc3cc(C(F)(F)F)ccc32)C1 (stereo partly drawn)
[2]
  Ki: 13 nM
[3]
  Ratio: 1.4
[4]
  inhibition: Active
[5]
  Residence time: 667 min

— ChEMBL document CHEMBL3414488, “When structure-affinity relationships meet structure-kinetics relationships: 3-((Inden-1-yl)amino)-1-isopropyl-cyclopentane-1-carboxamides as CCR2 antagonists” (Eur J Med Chem, 2015)
